Experimental data pooled from the literature.
Compare with care: the assays were run in different laboratories.
FLT3 D835Y: Receptor-type tyrosine-protein kinase FLT3 (FLT3, Homo sapiens, UniProt P36888, D835Y)
FLT3: Receptor-type tyrosine-protein kinase FLT3 (FLT3, Homo sapiens, UniProt P36888)
FLT3 N841I: Receptor-type tyrosine-protein kinase FLT3 (FLT3, Homo sapiens, UniProt P36888, N841I)
FLT3 K663Q: Receptor-type tyrosine-protein kinase FLT3 (FLT3, Homo sapiens, UniProt P36888, K663Q)

Cc1n[nH]c2ccc3nc(-c4ccc(C(=O)NCCN(C)C)cc4F)c4c(c3c12)CCCC4
remaining activity (FLT3 D835Y; enzyme activity, inhibitor, radiometric; 0.5 µM): 2%

CN(C)C(=O)c1cc2cnc(Nc3ccc(-c4ccc5c(=O)cc(N6CCOCC6)oc5c4)cc3)nc2n1C1CCCC1
remaining binding (FLT3; binding, competition with immobilised ligand; 1 µM): 3.9%

Cc1cc(S(=O)(=O)N[C@H]2CC[C@H](CN3CCN(c4ccc(C5CCC(=O)NC5=O)cc4F)CC3)CC2)ccc1Nc1ncc(C(F)(F)F)c(N2CCC[C@](C)(O)C2)n1 (stereo partly drawn)
remaining binding (FLT3 N841I; binding, competition with immobilised ligand; 1 µM): 47%

C#Cc1cc(-c2cc(Nc3nc(N[C@@H](C)c4ccc(F)cn4)ncc3Cl)n[nH]2)ccc1C=O
inhibition (FLT3; enzyme activity, inhibitor; 0.2 µM): 98.8%

C[C@H]1CC[C@H](n2c3cnccc3c3cnc(Nc4ccc5c(n4)CCN(C(=O)CO)C5)nc32)CC1
remaining signal (FLT3 D835Y; cell-free assay; 1 µM): 1%

C1=C/COCc2cc(ccc2OCCN2CCCC2)Nc2nccc(n2)-c2cccc(c2)COC/1
remaining binding (FLT3 N841I; binding; 0.1 µM): 4.3%

C=CC(=O)N1CCC([C@@H]2CCNc3c(C(N)=O)c(-c4ccc(Oc5ccccc5)cc4)nn32)CC1
inhibition (FLT3 D835Y; enzyme activity, inhibitor; 1 µM): 81%

C[C@]1(O)CCCN(c2nc(Nc3ccc(S(=O)(=O)N[C@H]4CC[C@H](CN5CCN(c6ccc(C7CCC(=O)NC7=O)cc6F)CC5)CC4)cc3Cl)ncc2C(F)(F)F)C1 (stereo partly drawn)
remaining binding (FLT3 N841I; binding, competition with immobilised ligand; 1 µM): 68%

O=C1C=C(Nc2ccc(OCc3cn(Cc4ccc(Cl)c(Cl)c4)nn3)cc2)C(=O)c2ccccc21
inhibition (FLT3; enzyme activity, inhibitor, radiometric; 10 µM): -21%

Cc1ccc(NC(=O)c2ccnc(C(F)(F)F)c2)cc1-c1cc(OCCO)nc(N2CCOCC2)c1
remaining binding (FLT3 N841I; binding; 1 µM): 82%

CC#CC(=O)N1CCC[C@H]1c1nc(-c2ccc(C(=O)Nc3ccccn3)cc2)c2c(N)nccn12
inhibition (FLT3 N841I; enzyme activity, inhibitor; 1 µM): 18%

CN1CCN(C(=O)c2ccc(NC(=O)Nc3ccc(N(C)c4ccnc(Nc5ccc(CS(C)(=O)=O)cc5)n4)cc3)cc2)CC1
remaining binding (FLT3 K663Q; binding; 1 µM): 0%

COc1ccc2oc(-c3ccc4nc(N)oc4c3)c/c(=N\c3ccccc3NC(=O)CCN)c2c1
remaining binding (FLT3; binding; 1 µM): 108%

CCCCC(=O)Nc1ccc(-c2ccc3ncn(CCC)c(=O)c3c2)cn1
remaining binding (FLT3 K663Q; binding, competition with immobilised ligand; 0.5 µM): 96%

COc1ccc2[nH]c3c4[nH]c5ccc(OC)cc5c4c4c(c3c2c1)C(=O)NC4=O
remaining binding (Receptor-type tyrosine-protein kinase FLT3 (FLT3, Homo sapiens, UniProt P36888, D835V); binding; 1 µM): 4%
